Reference: ChEMBL document CHEMBL1138024, “Aryl urea analogs with broad-spectrum antibacterial activity” (Bioorg Med Chem Lett, 2004)
In brackets after ≈: the same amount, converted by molar mass.

Columns and labels:
Type in all cases: functional
Staphylococcus aureus [1] = test: In vitro antibacterial activity against Staphylococcus aureus; value ranges from 12-25 uM
Staphylococcus aureus [2] = test: In vitro antibacterial activity against Staphylococcus aureus; value ranges from 25-50 uM
Escherichia coli [3] = test: Minimum inhibitory concentration against Escherichia coli ATCC 25922; value ranges from 6-12 uM
Staphylococcus aureus [4] = test: In vitro antibacterial activity against Staphylococcus aureus; value ranges from 3-6 uM
Enterococcus faecium [5] = test: Minimum inhibitory concentration against Enterococcus faecium ATCC 6569
Pseudomonas aeruginosa = test: Minimum inhibitory concentration against Pseudomonas aeruginosa ATCC 25416
Klebsiella pneumoniae [6] = test: Minimum inhibitory concentration against Klebsiella pneumoniae ATCC 13383; value ranges from 6-12 uM
Proteus vulgaris = test: Minimum inhibitory concentration against Proteus vulgaris ATCC 8427; value ranges from 12-25 uM
Staphylococcus aureus [7] = test: Minimum inhibitory concentration against Staphylococcus aureus ATCC 13709; value ranges from 3-6 uM
Streptococcus pyogenes [8] = test: Minimum inhibitory concentration against Streptococcus pyogenes ATCC 49399; value ranges from 3-6 uM
Staphylococcus aureus [9] = test: Minimum inhibitory concentration against Staphylococcus aureus ATCC 13709 (+4% BSA); value ranges from 12-25 uM
In short: (§1)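 Same microdilution MIC against S. aureus ATCC 13709, but with 4% bovine serum albumin in the wells. Compound in 0.5% DMSO in water, inoculum about 10³–10⁴ CFU/well, duplicates. Growth was read as A595 after 20–24 h at 37°C against a compound-free control. MIC is reported as the range between full inhibition and viable growth.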

Enterococcus faecalis [10] = test: Minimum inhibitory concentration against Enterococcus faecalis ATCC 29212; value ranges from 3-6 uM
Huh-7 [11] = test: Cytotoxic concentration against Huh7 cells at 48 hours in MTT assay; value ranges from 12.5-25 uM; details: Homo sapiens, Huh-7, 48 h
Staphylococcus aureus [12] = test: In vitro antibacterial activity against Staphylococcus aureus; value ranges from 6-12 uM
Enterococcus faecalis [13] = test: Minimum inhibitory concentration against Enterococcus faecalis ATCC 29212
Huh-7 [14] = test: Cytotoxic concentration against Huh7 cells at 48 hours in MTT assay; value ranges from 25-50 uM; details: Homo sapiens, Huh-7, 48 h
Mus musculus [15] = test: In vivo antibacterial activity (Staphylococcus aureus) in a lethal murine model at a dose of 75 mg/kg; activity expressed as no. of mice alive/total tested; 3/10
Mus musculus [16] = test: In vivo antibacterial activity (Staphylococcus aureus) in a lethal murine model at a dose of 4.6 mg/kg; activity expressed as no. of mice alive/total tested; 0/10
Mus musculus [17] = test: In vivo antibacterial activity (Staphylococcus aureus) in a lethal murine model at a dose of 9.4 mg/kg; activity expressed as no. of mice alive/total tested; 2/10
Mus musculus [18] = test: In vivo antibacterial activity (Staphylococcus aureus) in a lethal murine model at a dose of 18.8 mg/kg; activity expressed as no. of mice alive/total tested; 4/10
Mus musculus [19] = test: In vivo antibacterial activity (Staphylococcus aureus) in a lethal murine model at a dose of 37.6 mg/kg; activity expressed as no. of mice alive/total tested; 3/10
Staphylococcus aureus [20] = test: In vitro antibacterial activity against Staphylococcus aureus; value ranges from 50-100 uM
Staphylococcus aureus [21] = test: In vitro antibacterial activity against Staphylococcus aureus
Escherichia coli [22] = test: Minimum inhibitory concentration against Escherichia coli ATCC 25922
Klebsiella pneumoniae [23] = test: Minimum inhibitory concentration against Klebsiella pneumoniae ATCC 13383
Staphylococcus aureus [24] = test: Minimum inhibitory concentration against Staphylococcus aureus ATCC 13709 (+4% BSA); value ranges from 3-6 uM
Streptococcus pyogenes [25] = test: Minimum inhibitory concentration against Streptococcus pyogenes ATCC 49399; value ranges from 1.5-3 uM
Enterococcus faecium [26] = test: Minimum inhibitory concentration against Enterococcus faecium ATCC 6569; value ranges from 3-6 uM
Staphylococcus aureus [27] = test: Minimum inhibitory concentration against Staphylococcus aureus ATCC 13709 (+4% BSA); value ranges from 50-100 uM; in short: as §1
Enterococcus faecalis [28] = test: Minimum inhibitory concentration against Enterococcus faecalis ATCC 29212; value ranges from 6-12 uM
Klebsiella pneumoniae [29] = test: Minimum inhibitory concentration against Klebsiella pneumoniae ATCC 13383; value ranges from 3-6 uM

## Fc1ccc(N/C(S)=N/CCCNCc2cc(Br)cc(Br)c2)cc1
Staphylococcus aureus [1]
  MIC: 25 µM (≈ 11.9 µg/mL)

## COc1cccc(N/C(S)=N/CCCNCc2cc(Br)cc(Br)c2)c1
Staphylococcus aureus [2]
  MIC: 50 µM (≈ 24.4 µg/mL)

## Fc1ccccc1/N=C(\S)NCCCNCc1cc(Br)cc(Br)c1
Staphylococcus aureus [2]
  MIC: 50 µM (≈ 23.8 µg/mL)

## O=[N+]([O-])c1ccc(N/C(S)=N/CCCNCc2cc(Br)cc(Br)c2)cc1
Staphylococcus aureus [1]
  MIC: 25 µM (≈ 12.6 µg/mL)

## O=C(NCCCNCc1ccc(Oc2ccccc2)cc1)Nc1ccc(C(F)(F)F)cc1
Escherichia coli [3]
  MIC: 12 µM (≈ 5.32 µg/mL)
Staphylococcus aureus [4]
  MIC: 6 µM (≈ 2.66 µg/mL)
Enterococcus faecium [5]
  MIC: > 100 µM
Pseudomonas aeruginosa
  MIC: > 100 µM
Klebsiella pneumoniae [6]
  MIC: 12 µM (≈ 5.32 µg/mL)
Proteus vulgaris
  MIC: 25 µM (≈ 11.1 µg/mL)
Staphylococcus aureus [7]
  MIC: 6 µM (≈ 2.66 µg/mL)
Streptococcus pyogenes [8]
  MIC: 6 µM (≈ 2.66 µg/mL)
Staphylococcus aureus [9]
  MIC: 25 µM (≈ 11.1 µg/mL)
Enterococcus faecalis [10]
  MIC: 6 µM (≈ 2.66 µg/mL)
Huh-7 [11]
  CC50: 25 µM

## N#Cc1ccc(NC(=S)NCCCNCc2cc(Br)cc(Br)c2)cc1
Staphylococcus aureus [2]
  MIC: 50 µM (≈ 24.1 µg/mL)

## CN(C)c1ccc(CNCCCNC(=O)Nc2ccc(C(F)(F)F)cc2)cc1
Staphylococcus aureus [1]
  MIC: 25 µM (≈ 9.86 µg/mL)

## CCOc1ccc(Br)cc1CNCCCNC(=O)Nc1ccc(C(F)(F)F)cc1
Staphylococcus aureus [12]
  MIC: 12 µM (≈ 5.69 µg/mL)

## Fc1cccc(N/C(S)=N/CCCNCc2cc(Br)cc(Br)c2)c1
Staphylococcus aureus [1]
  MIC: 25 µM (≈ 11.9 µg/mL)

## O=C(NCCCNCc1ccc(-c2ccccc2)cc1)Nc1ccc(C(F)(F)F)cc1
Enterococcus faecalis [13]
  MIC: > 100 µM
Escherichia coli [3]
  MIC: 12 µM (≈ 5.13 µg/mL)
Staphylococcus aureus [4]
  MIC: 6 µM (≈ 2.56 µg/mL)
Enterococcus faecium [5]
  MIC: > 100 µM
Pseudomonas aeruginosa
  MIC: > 100 µM
Klebsiella pneumoniae [6]
  MIC: 12 µM (≈ 5.13 µg/mL)
Proteus vulgaris
  MIC: 25 µM (≈ 10.7 µg/mL)
Staphylococcus aureus [7]
  MIC: 6 µM (≈ 2.56 µg/mL)
Streptococcus pyogenes [8]
  MIC: 6 µM (≈ 2.56 µg/mL)
Staphylococcus aureus [9]
  MIC: 25 µM (≈ 10.7 µg/mL)
Huh-7 [14]
  CC50: 50 µM
Mus musculus [15]
  No. of animals alive: 3
Mus musculus [16]
  No. of animals alive: 0
Mus musculus [17]
  No. of animals alive: 2
Mus musculus [18]
  No. of animals alive: 4
Mus musculus [19]
  No. of animals alive: 3

## O=C(NCCCNCc1ccccc1)Nc1ccc(C(F)(F)F)cc1
Staphylococcus aureus [20]
  MIC: 100 µM (≈ 35.1 µg/mL)

## CN(CCCNC(=O)Nc1ccc(C(F)(F)F)cc1)Cc1cc(Br)cc(Br)c1
Staphylococcus aureus [21]
  MIC: > 100 µM

## Cc1ccc(N/C(S)=N/CCCNCc2cc(Br)cc(Br)c2)cc1
Staphylococcus aureus [1]
  MIC: 25 µM (≈ 11.8 µg/mL)

## O=C(NCCCNCc1cc(F)cc(F)c1)Nc1ccc(C(F)(F)F)cc1
Staphylococcus aureus [20]
  MIC: 100 µM (≈ 38.7 µg/mL)

## COc1ccc(-c2ccc(CNCCCNC(=O)Nc3ccc(C(F)(F)F)cc3)cc2)cc1
Staphylococcus aureus [4]
  MIC: 6 µM (≈ 2.74 µg/mL)

## CC(=O)NCC1CN(c2ccc(N3CCOCC3)c(F)c2)C(=O)O1 (single isomer, unassigned) [LINEZOLID]
Staphylococcus aureus [4]
  MIC: 6 µM (≈ 2.02 µg/mL)
Escherichia coli [22]
  MIC: > 100 µM
Enterococcus faecium [5]
  MIC: > 100 µM
Klebsiella pneumoniae [23]
  MIC: > 100 µM
Pseudomonas aeruginosa
  MIC: > 100 µM
Proteus vulgaris
  MIC: 25 µM (≈ 8.43 µg/mL)
Staphylococcus aureus [7]
  MIC: 6 µM (≈ 2.02 µg/mL)
Staphylococcus aureus [24]
  MIC: 6 µM (≈ 2.02 µg/mL)
Streptococcus pyogenes [25]
  MIC: 3 µM (≈ 1.01 µg/mL)
Enterococcus faecalis [10]
  MIC: 6 µM (≈ 2.02 µg/mL)

## S=C(NCCCNCc1cc(Br)cc(Br)c1)Nc1ccc(Cl)cc1
Staphylococcus aureus [12]
  MIC: 12 µM (≈ 5.9 µg/mL)

## COc1ccccc1-c1ccc(CNCCCNC(=O)Nc2ccc(C(F)(F)F)cc2)cc1
Staphylococcus aureus [12]
  MIC: 12 µM (≈ 5.49 µg/mL)

## CC(C)(C)c1ccc(CNCCCNC(=O)Nc2ccc(C(F)(F)F)cc2)cc1
Escherichia coli [3]
  MIC: 12 µM (≈ 4.89 µg/mL)
Staphylococcus aureus [4]
  MIC: 6 µM (≈ 2.44 µg/mL)
Pseudomonas aeruginosa
  MIC: > 100 µM
Enterococcus faecium [26]
  MIC: 6 µM (≈ 2.44 µg/mL)
Staphylococcus aureus [27]
  MIC: 100 µM (≈ 40.7 µg/mL)
Enterococcus faecalis [28]
  MIC: 12 µM (≈ 4.89 µg/mL)
Proteus vulgaris
  MIC: 25 µM (≈ 10.2 µg/mL)
Staphylococcus aureus [7]
  MIC: 6 µM (≈ 2.44 µg/mL)
Streptococcus pyogenes [8]
  MIC: 6 µM (≈ 2.44 µg/mL)
Klebsiella pneumoniae [29]
  MIC: 6 µM (≈ 2.44 µg/mL)

## S=C(NCCCNCc1cc(Br)cc(Br)c1)Nc1ccc(Cl)c(Cl)c1
Staphylococcus aureus [4]
  MIC: 6 µM (≈ 3.16 µg/mL)

## S=C(NCCCNCc1cc(Br)cc(Br)c1)Nc1ccccc1Cl
Staphylococcus aureus [1]
  MIC: 25 µM (≈ 12.3 µg/mL)

## FC(F)(F)c1cccc(N/C(S)=N/CCCNCc2cc(Br)cc(Br)c2)c1
Staphylococcus aureus [12]
  MIC: 12 µM (≈ 6.3 µg/mL)

## O=C(NCCCNCc1cc(Br)cc(Br)c1)Nc1ccc(Cl)c(Cl)c1
Staphylococcus aureus [4]
  MIC: 6 µM (≈ 3.06 µg/mL)
